HTRA1 inh: blocks human HTRA1 serine peptidase; recombinant HTRA1, FP-rhodamine activity-based probe, fluorescence polarization; inhibition, % at 5.96 µM; hit rate 0.5% among 340,000; AID 504803; in the data active = inhibition above about 36%;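 also: 0% = enzyme with DMSO and 100% = wells lacking enzyme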
SIAE inh: blocks human sialic acid acetylesterase; hit rate 0.69% among 370,000; inhibition, % at 9.66 µM; AID 1053197; SIAE FP-Rh probe binding, fluorescence polarization;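 active = inhibition above a cutoff: mean of compounds within the control limits plus 3 SD of those, cut at about 17% in these data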;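 also: 0% = plate median of compound wells and 100% = probe without SIAE protein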
PRMT1 inh: inhibitors of human PRMT1; hit rate 1.3% among 370,000; recombinant PRMT1, activity-based probe fluorescence polarization; inhibition, % at 2.79 µM; AID 652257; Q99873;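 active = inhibition above about 21% made by adding two undisclosed values, limit read from the data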
JMJD2C inh: inhibitors of human GASC-1 (JMJD2C) demethylase. inhibition, % at 2.35 µM. Q9H3R0. hit rate 0.069% among 330,000. GST-JMJD2C(1-420) H3K9me3 demethylation, DELFIA europium. AID 2099;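 active = more than half of a compound's replicate wells show inhibition beyond 50%, single wells judged on their own value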;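 also: signal counts dimethyl H3K9 product captured on neutravidin plate; 0% = median of DMSO wells and 100% = 0.3 times that DMSO median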
Target sequence (Q9H3R0 1-420 limits assumed): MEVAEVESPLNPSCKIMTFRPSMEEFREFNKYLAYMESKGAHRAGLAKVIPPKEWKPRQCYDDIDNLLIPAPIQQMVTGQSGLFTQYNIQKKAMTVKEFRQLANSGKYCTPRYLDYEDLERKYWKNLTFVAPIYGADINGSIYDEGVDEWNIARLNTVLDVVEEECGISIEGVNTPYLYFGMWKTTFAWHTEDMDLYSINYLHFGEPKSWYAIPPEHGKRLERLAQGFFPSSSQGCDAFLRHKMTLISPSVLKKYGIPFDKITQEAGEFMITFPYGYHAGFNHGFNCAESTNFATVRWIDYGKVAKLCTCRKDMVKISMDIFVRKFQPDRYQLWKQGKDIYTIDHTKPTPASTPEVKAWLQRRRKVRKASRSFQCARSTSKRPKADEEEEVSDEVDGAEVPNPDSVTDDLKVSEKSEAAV
ABHD4 inh: ABHD4 (mouse) inhibition, primary FP screen; hit rate 0.54% among 370,000; Q8VD66; AID 720543; inhibition, % at 8.92 µM; purified mABHD4, FP-Rh probe fluorescence polarization;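 active = inhibition exceeding the mean over every tested compound plus 3 SD, cut at about 30% in these data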;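 also: 0% = plate median of compound wells and 100% = S159A mutant with DMSO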
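Assay system: wild-type mouse ABHD4 protein; compound: single nominal dose of 8.92 µM, 0.89% DMSO final; schedule: 45 min + 60 min at 25 °C; measured by: FP readout, ex 525 nm / em 598 nm; evaluation: % inhibition of FP-Rh probe binding versus controls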
mABHD4 conf: confirmation of mouse ABHD4 inhibitors; shares compounds with ABHD4 inh; purified mABHD4, FP-Rh probe fluorescence polarization; inhibition, % at 8.92 µM; hit rate 55% among 1,800; AID 720658;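 active = mean inhibition across replicates above the hit cutoff set in the primary screen, cut at about 30% in these data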;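 also: 0% = wild-type ABHD4 with DMSO and 100% = catalytically dead S159A mutant with DMSO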
SIAE confirm: human SIAE inhibition, confirmation | inhibition, % at 9.66 µM | SIAE FP-Rh activity-based probe, fluorescence polarization | hit rate 13% among 2,300 | AID 1117263 | shares compounds with SIAE inh;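 active = mean inhibition of the replicates above the hit cutoff set in the primary screen, cut at about 17% in these data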;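 also: 0% = SIAE with DMSO and probe and 100% = probe without SIAE; inhibitors lower polarization as more probe stays unbound to SIAE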
Active calls of the source: *; · = not tested or not shown. Compounds with a hit are over-represented: about 2.4% of the library has one in this group of screens.

SMILES	HTRA1 inh	SIAE inh	PRMT1 inh	JMJD2C inh	ABHD4 inh	mABHD4 conf	SIAE confirm
O=C(N/N=C/c1c(O)n(Cc2ccc(F)cc2)c(=S)[nH]c1=O)c1ccncc1	-10	-53	-2	15	32*	37*	·
O=C(c1ccc2c(c1)OCO2)C1CCCN(Cc2ccc(F)c(F)c2)C1 (stereo unspecified)	-6	1	-1	4	-8	·	·
N/C(=N\N=C/c1ccc(-c2ccc(O)c(C(=O)O)c2)o1)N[N+](=O)[O-]	5	-2	33*	-3	35*	42*	·
CC1=NN(c2ccccc2)C(=O)C1/C=C1/C(=O)NC(=O)N(c2cc(C)cc(C)c2)C1=O (stereo unspecified)	0	75*	1	8	-6	·	-1
COc1ccc(C2=CC(c3ccc(OC)c(OC)c3)c3c(c4ccccc4oc3=O)O2)cc1OC (stereo unspecified)	-23	-7	4	-26	6	·	·
CNC(=O)Oc1cccc(-c2cn3cc(OC(=O)NC)ccc3n2)c1	21	17*	10	-1	40*	22	5
C=CCn1c(O)c(C(CC)=Nc2ccc3c(c2)CCC3)c(=O)[nH]c1=O	6	2	-1	12	4	·	·
CC(C)Oc1cccnc1N(C)C1CCN(Cc2ccccc2)CC1	3	8	-3	·	1	·	·
Cc1ccccc1-n1c(O)c(C=Nc2ccc(N(C)C)cc2)c(=O)[nH]c1=O	35	6	21*	17	40*	6	·
COc1ccc(CN2CCCC(C(=O)c3ccc(Cl)cc3)C2)c(OC)c1 (stereo unspecified)	2	18*	-2	-45	1	·	-4
CN(C(=O)Cc1ccc2c(c1)OCO2)C1CCCN(Cc2ccccc2F)C1 (stereo unspecified)	1	23*	-1	2	-4	·	2
O=S(=O)(F)c1ccc2nc(-c3cccc(Sc4ccccc4)c3)cc(Cl)c2c1	1	-5	-1	6	5	·	·
NP(=O)(OCCCc1ccccc1)Oc1ccccc1Cl (stereo unspecified)	11	57*	-1	-4	2	·	54*
CC(C)Oc1ccc(C2C(C#N)=C(N)Oc3c2c(=O)oc2ccccc32)cc1 (stereo unspecified)	-1	-3	2	-3	3	·	·
COc1ccc(/C=N/N=C(/N)N[N+](=O)[O-])c(OC)c1	0	-2	3	-17	-4	·	·
COc1ccc(CNCCc2cccc(F)c2)c2ccccc12	·	·	·	10	·	·	·
CCS(=O)(=O)CCSP(=O)(OC)OC	2	34*	8	·	-6	·	49*
O=c1cc(C(F)(F)F)c2cc3c4c(c2o1)CCCN4CCC3	-10	18*	101*	4	29	·	10
CCCCNS(=O)(=O)c1ccc(OCC(=O)N2CCN(Cc3ccc4c(c3)OCO4)CC2)cc1	-8	-5	1	0	5	·	·
Cc1ccc(-c2cc(-c3ccc(C)cc3)[n+](C)o2)cc1	9	18*	-1	14	15	·	1
CN1CCc2cc(O)cc3c2[C@H]1Cc1ccc(O)c(O)c1-3	30	12	79*	8	57*	18	·
O=C1c2ccccc2-n2nncc2C2c3cc(Br)ccc3CCN12 (stereo unspecified)	·	-3	-2	·	4	·	·
O=C(O)c1cccc2c1NC(c1cccc([N+](=O)[O-])c1)C1CC(Sc3ccccc3[N+](=O)[O-])C(Cl)C21 (stereo unspecified)	16	17	23*	13	30*	55*	·
O=C(C1CCCCC1)N1Cc2ccccc2-n2nncc2C1	6	2	2	·	3	·	·
COc1cc2c(cc1OC)-c1c(OC)c(OC)cc3c1[C@H](C2)[N+](C)(C)CC3	-3	18*	-1	11	2	·	3
SMILES	HTRA1 inh	SIAE inh	PRMT1 inh	JMJD2C inh	ABHD4 inh	mABHD4 conf	SIAE confirm
O=C(N/N=C/c1c(O)n(Cc2ccco2)c(=O)[nH]c1=O)c1ccccc1O	4	2	9	7	31*	32*	·
CN1/C(=C\C=C2C(=O)NC(=S)NC2=O)C(C)(C)c2ccccc21	-1	60*	-41	13	-16	·	153*
O=c1[nH]c(=O)n(CCC2=CCCCC2)c(O)c1/C=N/Nc1cccc2ccccc12	31	10	18	-10	33*	16	·
CN(C)C(CNC(=O)Cc1c(Cl)cccc1Cl)c1ccccc1 (stereo unspecified)	-4	17*	-3	7	8	·	4
C=CCn1c(O)c(C(CC)=Nc2ccc(N(C)C)cc2)c(=O)[nH]c1=O	·	3	33*	7	43*	11	·
COC12CCC3(CC1C(C)(O)C(C)(C)C)[C@H]1Cc4ccc(O)c5c4[C@@]3(CCN1CC1CC1)C2O5 (stereo partly specified)	-13	4	-1	·	-3	·	·
Cc1onc(-c2c(Cl)cccc2Cl)c1/C(N)=N/OC(=O)N(C)C	-13	-7	-4	-6	9	·	·
CNC(=O)O/N=C/c1nn(C(=O)C(C)(C)C)cc1Br	22	17*	-2	-6	0	·	2
O=C(N/N=C/C1C(=O)NC(=S)N(c2ccccc2)C1=O)c1cc(Br)c(O)c(Br)c1 (stereo unspecified)	36	-3	6	6	42*	48*	·
Cn1cnnc1Sc1cc(N2CCNCC2)ccc1[N+](=O)[O-]	7	8	-5	3	0	·	·
COc1ccc(CN2CCCC(C(=O)c3cccc(Cl)c3)C2)cc1 (stereo unspecified)	0	-1	4	-19	-4	·	·
O=c1[nH]c(=O)n(CCC2=CCCCC2)c(O)c1C=NC1CCN(Cc2ccccc2)CC1	1	-3	1	-1	6	·	·
CCn1c(O)c(/C=N/NC(=O)c2ccncc2)c(=O)[nH]c1=S	-26	-65	-3	-35	-18	·	·
N#CC1=C(N)Oc2c(c(=O)oc3ccccc23)C1c1ccc([N+](=O)[O-])o1 (stereo unspecified)	4	22*	11	-4	10	·	-3
CCN(CC)c1ccc(N=Cc2c(O)n(-c3ccc(OC)cc3)c(=O)[nH]c2=O)cc1	35	5	19	-7	38*	2	·
CC1(C)OC(c2ccccc2)=C/C(=C/C=C2C(=O)NC(=S)NC2=O)O1	·	-212	2	43	-160	·	·
COc1ccc(C(c2nnnn2C(C)(C)C)N2CCC3(CC2)C(=O)NCN3c2ccccc2)cc1 (stereo unspecified)	·	5	-2	·	1	·	·
CCOP(=O)(OCC)C(NC(=O)C(Cl)Cl)C(Cl)(Cl)Cl (stereo unspecified)	1	0	-1	-2	-3	·	·

Screening data deposited in PubChem BioAssay by several laboratories.
